Assay [1] can be described thus: S. cerevisiae growth inhibition in permissive medium (OD615), pilot counter-assay for S. cerevisiae lifespan shortening project, permissive growth control (AID 705;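 active = growth inhibition above 25% in both replicates, a cutoff set 3 SD above the mean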). Conditions: OD615, 24 h, at 10 µM, active compounds read high. The method in brief:
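System: Engineered DeaD yeast | Buffer or medium: SC raffinose/galactose permissive medium | Incubation: Cells pre-grown 4 h, then 24 h compound exposure, 30 °C humidified | Measured by: Absorbance (optical density) at 615 nm | Read-out: Reduction in yeast growth (OD615)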

The nature of assay [2]: S. cerevisiae growth inhibition in restrictive medium, OD615, pilot screen, restrictive growth control, yeast lifespan reduction project (AID 706;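 active = growth inhibition above a set limit, 3 SD over mean compound inhibition, in both replicates, cut at about 43% in these data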;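 also: modified DeaD lifespan yeast strain shifted to restrictive glucose medium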). Conditions: OD615, 48 h, at 10 µM, active compounds read high. The method in brief: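 Material: modified S. cerevisiae; Medium: glucose-based CSMM-D restrictive medium; Compound dosing: one concentration, 10 µM final, 0.25% DMSO; Incubation: 48 h compound exposure at 30 °C; Measured by: OD615.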

Assay [3] is described as follows: doxorubicin toxicity protection in MRP-1 cells – H69AR cells, CellTiter-Glo, duplicate, MRP-1 activator project, pilot screen (AID 807;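 active = viability increase at or above a cutoff of the median across tested compounds plus 3 SD, cut at about 8.5% in these data, passing the limit was not always enough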;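 also: compound pretreatment 18-22 h then 72 h combined with doxorubicin; 0% = doxorubicin alone and 100% = vehicle without doxorubicin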). The following applies: H69AR viability with doxorubicin, CellTiter-Glo luminescence; at 10 µM; active compounds read high.
Assay [4] can be described thus: viability of HCT116 without oncogenic beta-catenin – human colon tumor cells, pilot screen (AID 823;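 active = cell viability at or below a set limit in both duplicate runs, the limit being the all-compound median minus 4 SD, cut at about 23% in these data, passing the limit was not always enough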;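 also: 0% = wells killed by 20 µM Hyamine and 100% = untreated DMSO cell wells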). Conditions: HCT116 beta-catenin knockout viability, CellTiter-Glo, 60 h; at 10 µM; active compounds read low.
Assay [5] is described as follows: viability of PTEN-null HCT116 cells – cell-based, HCT116 clonal line, CellTiter-Glo, pilot screen (AID 824;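 active = viability at or below 27.92% in each of two runs, the all-compound median minus 4 SD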;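 also: 0% = 20 µM Hyamine control and 100% = vehicle cell control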). The following applies: HCT116 PTEN-deleted viability, 60 h, at 10 µM, active compounds read low.
Assay [6] in a line: RAM pathway blockade in budding yeast – dse1pr::URA3 reporter, 5-FOA selection, pilot screen (AID 869;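 active = inhibition over a set limit, the all-compound mean plus 3 SD, in both replicate runs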;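 also: 0% = DMSO wells with no growth and 100% = 10 µM 1-NA-PP1 with full growth; RAM network block rescues cells from 5-FOA so hits raise OD615 growth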). Conditions: S. cerevisiae dse1pr::URA3 5-FOA growth, OD615, 2 d; at 10 µM; active compounds read high; strain carries analog-sensitive mutant Cbk1 kinase.
Assay [7] in a line: RAM signaling pathway blockade in yeast – S. cerevisiae, Pdr1DBD-CYC8 efflux-inhibited sensitized strain, primary screen (AID 1298).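 Also: 0% = DMSO untreated cells without growth and 100% = 10 µM 1-NA-PP1 full growth; higher means more yeast growth rescued from 5-FOA killing.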 The following applies: S. cerevisiae cbk1-as DSE1-URA3 strain, 5-FOA growth OD615, 2 d; at 50 µM; active compounds read high.

Unmarked numbers belong to inactive results. Inconclusive results are not listed. The source made the active and inactive calls.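 The calls were made as follows, unless noted: active = RAM network inhibition above 8.4% in each of two replicates, 3 SD over the compound average; inconclusive = above 8.4% inhibition in only one replicate; inactive = 8.4% inhibition or less in each replicate.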

As for `C=CCn1c(=O)c2c(nc3n2CC(C)CN3c2cccc(OC)c2)n(C)c1=O` (stereo unspecified), the growth inhibition in assay [1] was -16.1%; in assay [2], -8.79%. Also, the viability increase in assay [3] was -3.27%. Also, the viability – broadly, a read-out of living cells in per cent, often relative to untreated cells – was 97.7% in assay [4] and 98.8% in assay [5]. For the same molecule, the inhibition (in general, the relative decrease from the control value, in per cent) in assay [6] was 1.56%. Besides, the RAM network inhibition in assay [7] is 5.52%.
Take `CCOC(=O)CSc1nnc(CSc2nc(N)c3c(C)c(C)sc3n2)n1-c1ccccc1`: the figures for the growth inhibition in assay [1] and in assay [2] were 14.1% and 53.5% (active), respectively. Also, the viability increase in assay [3] was -2.13%. In addition, the viability in assay [4] was 94.8%; in assay [5], 96.2%. In assay [6], the inhibition was 0.985%. Further, in assay [7], the RAM network inhibition was 5.21%.
Consider `COc1ccc(-c2cc(C(F)(F)F)n3nc(C)cc3n2)cc1`, for which the figures for the growth inhibition in assay [1] and in assay [2] were -16.1% and -2.2%, respectively. Further, the viability increase in assay [3] was 0.18%. For the same molecule, the viability in assay [4] was 96.2%; in assay [5], 87%. Besides, in assay [6], the inhibition is 2%. Besides, the RAM network inhibition in assay [7] is -0.06%.
As for `CCOC(=O)N1CCN(C(=O)C2CCCN(Cc3nc(-c4ccc(Cl)cc4)oc3C)C2)CC1` (stereo unspecified), the growth inhibition was 2.57% in assay [1] and -13.2% in assay [2]. The viability increase in assay [3] is -4.13%. Also, the viability in assay [4] is 37.9%; in assay [5], 46.5%. For the same molecule, the inhibition in assay [6] is 0.12%. The RAM network inhibition in assay [7] is 3.55%.
Take `CCCCN(C)CCNC(=O)Cn1ncc2c(=O)oc3ccc(C)cc3c21`: the results for the growth inhibition in assay [1] and in assay [2] were -3.19% and 0.355%, respectively. In addition, in assay [3], the viability increase was -2.9%. Besides, the viability in assay [4] is 95.1%; in assay [5], 94.2%. Further, the inhibition in assay [6] is 0.93%. For the same molecule, the RAM network inhibition in assay [7] is 3.72%.
As to `CC(C)CCOc1cccc(C2c3c(oc4ccccc4c3=O)C(=O)N2CCCN2CCOCC2)c1` (stereo unspecified), the results for the growth inhibition in assay [1] and in assay [2] were -3.75% and -23.9%, respectively. Moreover, the viability increase in assay [3] is -4.89%. The values for the viability in assay [4] and in assay [5] were 87.9% and 84.2%, respectively. Moreover, the inhibition in assay [6] was 0.82%. Besides, the RAM network inhibition in assay [7] is 6.7%.
Turning to `CCCCNC(=O)c1cc2c(=O)n3cccc(C)c3nc2n1C`, the growth inhibition was -8.58% in assay [1] and -6.39% in assay [2]. Besides, the viability increase in assay [3] was -4.36%. The figures for the viability in assay [4] and in assay [5] were 89.4% and 87.5%, respectively. The inhibition in assay [6] was 0.93%. For the same molecule, the RAM network inhibition in assay [7] was 2.87%.
Consider `CCOC(=O)C(C(=O)Nc1ccccc1)C1CCCCC1` (stereo unspecified), for which the values for the growth inhibition in assay [1] and in assay [2] were -7.22% and 1.79%, respectively. Moreover, the viability increase in assay [3] was -5.02%. Besides, the viability in assay [4] is 86.1%; in assay [5], 86.7%. Further, the inhibition in assay [6] was -0.18%. Besides, the RAM network inhibition in assay [7] was 3.67%.
For `COc1cc(Cl)c(S(=O)(=O)NCc2cccnc2)cc1Cl`, the growth inhibition in assay [1] was -9.13%; in assay [2], -9.08%. Moreover, in assay [3], the viability increase was 0.38%. The viability is 99.5% in assay [4] and 97.3% in assay [5]. Moreover, in assay [6], the inhibition is 0.745%. The RAM network inhibition in assay [7] was 4.73%.
For `COc1ccc(N2CCN(S(=O)(=O)c3ccc(OC)cc3)CC2)cc1`, the growth inhibition in assay [1] was -4.01%; in assay [2], 3.09%. For the same molecule, in assay [3], the viability increase was -5.5%. Besides, the results for the viability in assay [4] and in assay [5] were 99.3% and 106%, respectively. Further, the inhibition in assay [6] was 0.885%. In addition, the RAM network inhibition in assay [7] was 3.84%.
For the molecule `O=C(CN1CCN(c2ncccn2)CC1)N1CCN(C(c2ccccc2)c2ccccc2)CC1`, the figures for the growth inhibition in assay [1] and in assay [2] were -1.1% and -2.38%, respectively. Further, the viability increase in assay [3] was -3.26%. The viability in assay [4] was 84.8%; in assay [5] it was 85%. In addition, the inhibition in assay [6] is 1.64%. Also, the RAM network inhibition in assay [7] is 0.61%.
Take `COc1ccc2c(c1)OC1(C)CC2C(C(=O)c2ccccc2OC)C(=O)N1` (stereo unspecified): the growth inhibition in assay [1] is -18.1%; in assay [2], -9.23%. Besides, the viability increase in assay [3] was -4.56%. In addition, the figures for the viability in assay [4] and in assay [5] were 80.4% and 67%, respectively. For the same molecule, the inhibition in assay [6] is -0.025%. The RAM network inhibition in assay [7] was 1.48%.
Turning to `CCOC(=O)N1CCN(C(=O)CSc2nnc(-c3cccs3)o2)CC1`, the growth inhibition is 0.955% in assay [1] and 3.94% in assay [2]. For the same molecule, the viability increase in assay [3] was 0.87%. Further, the results for the viability in assay [4] and in assay [5] were 104% and 108%, respectively. In addition, in assay [6], the inhibition was 0.595%. The RAM network inhibition in assay [7] was 1.07%.
Take `Fc1cccc(-c2cc3nc4c(c(N5CCC6(CC5)OCCO6)n3n2)CCCC4)c1`: the growth inhibition in assay [1] was 3.03%; in assay [2], -2.67%. The viability increase in assay [3] is -3.94%. In addition, the results for the viability in assay [4] and in assay [5] were 70.6% and 61.5%, respectively. Besides, the inhibition in assay [6] was 1.19%. Moreover, in assay [7], the RAM network inhibition is -0.47%.
On to `CCn1cc(C(=O)N2CCCC2)c(=O)c2cc(S(=O)(=O)N(C)C)ccc21`, for which the growth inhibition is -3.43% in assay [1] and 6.6% in assay [2]. The viability increase in assay [3] was 0.77%. For the same molecule, the viability in assay [4] was 106%; in assay [5] it was 101%. For the same molecule, the inhibition in assay [6] was 0.825%. In addition, the RAM network inhibition in assay [7] was 3.02%.
As for `CC1CCCCN1S(=O)(=O)c1cccc2cccnc12` (stereo unspecified), the growth inhibition in assay [1] was 6.45%; in assay [2] it was 16.5%. Moreover, the viability increase in assay [3] is -3.21%. Besides, the viability in assay [4] was 96.8%; in assay [5] it was 83.7%. Further, the inhibition in assay [6] was 0.47%. The RAM network inhibition in assay [7] was 3.59%.
Consider `CCOC(=O)CSC(CC)C(=O)Nc1nnc(C(C)C)s1` (stereo unspecified), for which the results for the growth inhibition in assay [1] and in assay [2] were 5.7% and 9.58%, respectively. For the same molecule, the viability increase in assay [3] is -1.46%. Further, the viability in assay [4] was 94.6%; in assay [5] it was 94.7%. Moreover, in assay [6], the inhibition was 1%. Besides, the RAM network inhibition in assay [7] was 9.23%.
On to `CCN(c1cccc(C)c1)S(=O)(=O)c1cccc2nsnc12`, for which the growth inhibition is -12.6% in assay [1] and -20.3% in assay [2]. Besides, the viability increase in assay [3] is -3.59%. In addition, the viability is 77.1% in assay [4] and 88.8% in assay [5]. The inhibition in assay [6] is 1.4%. Also, in assay [7], the RAM network inhibition was 4.75%.

Source of the values: PubChem BioAssay.
